What was measured:
[1] = target: Coagulation factor X (Homo sapiens, UniProt P00742); experiment: Inhibitory activity against coagulation factor X.
Procedure, shortened: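 Human Factor Xa (0.3 nM) with chromogenic substrate S-2765 (0.15 mM) in 50 mM Tris-HCl pH 8.0, 100 mM NaCl, 0.1% BSA. A405 background read taken at once, then 60 min at room temperature, then p-nitroaniline release rate at 405 nm. Duplicates at seven concentrations; % inhibition versus control; IC50 from four-parameter logistic fit, averaged over the duplicates.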

[2] = target: T1, Coagulation factor VII (Homo sapiens, UniProt P08709); experiment: Inhibitory activity against tissue coagulation factor VII.
T1 sequence (P08709 whole entry): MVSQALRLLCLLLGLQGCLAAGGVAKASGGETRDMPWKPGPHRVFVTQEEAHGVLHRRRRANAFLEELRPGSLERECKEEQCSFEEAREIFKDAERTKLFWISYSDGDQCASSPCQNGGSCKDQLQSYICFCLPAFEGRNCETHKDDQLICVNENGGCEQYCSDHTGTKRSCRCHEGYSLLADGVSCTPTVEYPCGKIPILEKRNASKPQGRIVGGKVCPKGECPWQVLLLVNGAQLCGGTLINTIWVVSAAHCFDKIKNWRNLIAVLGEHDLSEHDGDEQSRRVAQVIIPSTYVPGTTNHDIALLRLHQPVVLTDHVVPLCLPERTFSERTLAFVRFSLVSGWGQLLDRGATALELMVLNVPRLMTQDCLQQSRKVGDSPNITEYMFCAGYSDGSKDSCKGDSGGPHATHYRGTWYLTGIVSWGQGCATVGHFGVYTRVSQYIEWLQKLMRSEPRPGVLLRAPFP
Procedure, shortened: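 Complex of recombinant soluble tissue factor (100 nM) and recombinant human Factor VIIa (2 nM). Substrate N-methylsulfonyl-D-Phe-Gly-Arg-p-nitroaniline at 0.4 mM in 5 mM CaCl2, 50 mM Tris-HCl pH 8.0, 100 mM NaCl, 0.1% BSA. Background A405 read first; after 60 min at room temperature, hydrolysis rate read at 405 nm. Duplicates at seven concentrations; IC50 is the duplicate average.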

[3] = target: Thrombin and coagulation factor VII (Homo sapiens) (UniProt P00734+P08709); experiment: Selectivity for coagulation factor VIIa over thrombin IIa.; format: protein assay
[4] = target: Prothrombin (Homo sapiens, UniProt P00734); experiment: Inhibitory activity against thrombin (IIa).
Procedure, shortened: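 Human thrombin (0.28 nM) with H-D-Phe-Pip-Arg-p-nitroaniline (0.06 mM) in 50 mM Tris-HCl pH 8.0, 100 mM NaCl, 0.1% BSA. Immediate background read at 405 nm, then 60 min at room temperature before measuring p-nitroaniline release rate at 405 nm. Seven concentrations in duplicate; % inhibition versus control; IC50 by four-parameter logistic regression.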

Chain of Coagulation factor X (P00742 41-179 limits assumed): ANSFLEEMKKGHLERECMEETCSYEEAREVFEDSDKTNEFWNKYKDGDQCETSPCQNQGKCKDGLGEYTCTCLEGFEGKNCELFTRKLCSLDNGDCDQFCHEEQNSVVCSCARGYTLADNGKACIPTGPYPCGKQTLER
Chain of Coagulation factor X (P00742 235-488 limits assumed): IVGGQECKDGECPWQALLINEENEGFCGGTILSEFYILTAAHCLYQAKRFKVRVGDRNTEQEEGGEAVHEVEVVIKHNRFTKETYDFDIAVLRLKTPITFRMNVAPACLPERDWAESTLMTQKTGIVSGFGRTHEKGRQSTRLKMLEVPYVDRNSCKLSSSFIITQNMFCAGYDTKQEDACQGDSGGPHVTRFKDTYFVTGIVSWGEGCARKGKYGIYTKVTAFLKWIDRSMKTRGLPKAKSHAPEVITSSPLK

SMILES | IC50 [1] [µM] | IC50 [2] [µM] | Selectivity [3] | IC50 [4] [µM]
N=C(N)NCCC[C@H](NC(=O)[C@H](Cc1ccc2ccccc2c1)NC(=O)[C@@H](Cc1ccccc1)NS(=O)(=O)Cc1ccccc1)C(=O)c1nccs1 | 0.77 | 1.95 | 1 | 2.4
N=C(N)NCCC[C@H](NC(=O)[C@H](CCc1ccccc1)NC(=O)[C@@H](Cc1ccccc1)NS(=O)(=O)Cc1ccccc1)C(=O)c1nccs1 | 0.54 | 0.9 | 12 | 10.4
N=C(N)NCCC[C@H](NC(=O)[C@H](Cc1cccc2ccccc12)NC(=O)[C@@H](Cc1ccccc1)NS(=O)(=O)Cc1ccccc1)C(=O)c1nccs1 | 1.8 | 5.6 | > 5 | > 30
Cc1cccc(C)c1C[C@H](NC(=O)[C@@H](Cc1ccccc1)NS(=O)(=O)Cc1ccccc1)C(=O)N[C@@H](CCCN=C(N)N)C(=O)c1nccs1 | 2.77 | 0.7 | 40 | 28.1
N=C(N)NCCC[C@H](NC(=O)[C@H](CC1CCCCC1)NC(=O)[C@@H](Cc1ccccc1)NS(=O)(=O)Cc1ccccc1)C(=O)c1nccs1 | 2.7 | 3.3 | 7 | 24.2
N=C(N)NCCC[C@H](NC(=O)[C@H](Cc1ccc(-c2ccccc2)cc1)NC(=O)[C@@H](Cc1ccccc1)NS(=O)(=O)Cc1ccccc1)C(=O)c1nccs1 | 3.14 | 17.8 | 1 | 11.2
N=C(N)NCCC[C@H](NC(=O)[C@H](Cc1ccc(I)cc1)NC(=O)[C@@H](Cc1ccccc1)NS(=O)(=O)Cc1ccccc1)C(=O)c1nccs1 | 0.5 | 1.56 | 4 | 6.3

Reference: ChEMBL document CHEMBL1145084, “Polymer-assisted solution-phase library synthesis and crystal structure of alpha-ketothiazoles as tissue factor VIIa inhibitors” (J Med Chem, 2003)
